Source: BindingDB's records for doi:10.1021/acs.jmedchem.7b01557 (University of Colorado, 2018)

Biological target: T1, Toll-like receptor 7 (Homo sapiens, UniProt Q9NYK1)
T1 sequence (Q9NYK1 whole entry): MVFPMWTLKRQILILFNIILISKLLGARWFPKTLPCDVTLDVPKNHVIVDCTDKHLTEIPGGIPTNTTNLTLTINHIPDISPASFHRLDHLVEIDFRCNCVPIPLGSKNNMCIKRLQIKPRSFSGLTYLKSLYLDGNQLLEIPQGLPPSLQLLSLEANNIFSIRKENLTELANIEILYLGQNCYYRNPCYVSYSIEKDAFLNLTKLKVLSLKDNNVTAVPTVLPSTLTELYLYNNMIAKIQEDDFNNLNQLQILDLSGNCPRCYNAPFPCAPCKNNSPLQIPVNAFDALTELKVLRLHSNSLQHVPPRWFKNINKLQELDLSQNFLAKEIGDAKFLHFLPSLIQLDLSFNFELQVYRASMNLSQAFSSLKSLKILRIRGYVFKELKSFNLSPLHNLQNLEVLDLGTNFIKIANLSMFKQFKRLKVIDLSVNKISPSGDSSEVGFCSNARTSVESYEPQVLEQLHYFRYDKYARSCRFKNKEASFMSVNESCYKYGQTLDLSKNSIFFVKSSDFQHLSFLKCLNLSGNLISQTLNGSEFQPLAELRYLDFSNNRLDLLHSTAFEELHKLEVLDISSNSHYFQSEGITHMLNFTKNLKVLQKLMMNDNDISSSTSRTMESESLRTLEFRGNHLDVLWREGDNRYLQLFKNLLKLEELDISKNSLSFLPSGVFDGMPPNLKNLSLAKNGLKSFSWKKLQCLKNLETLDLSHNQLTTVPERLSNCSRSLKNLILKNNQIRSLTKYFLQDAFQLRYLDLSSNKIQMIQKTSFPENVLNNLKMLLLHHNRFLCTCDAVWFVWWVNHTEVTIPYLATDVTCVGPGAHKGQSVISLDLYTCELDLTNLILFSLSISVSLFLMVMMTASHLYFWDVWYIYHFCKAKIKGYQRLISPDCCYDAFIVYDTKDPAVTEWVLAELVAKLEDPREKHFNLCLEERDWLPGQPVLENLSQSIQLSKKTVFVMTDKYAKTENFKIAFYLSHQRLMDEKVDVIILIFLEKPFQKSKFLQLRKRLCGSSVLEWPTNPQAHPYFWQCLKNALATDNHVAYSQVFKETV
Test: Antagonist activity at human TLR7 expressed in HEK293 cells assessed as inhibition of R848-induced NF-kappaB activation-mediated SEAP production after 24 hrs by Quanti-blue-based assay
Procedure, shortened: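 HEK293 cells stably carrying a human TLR plus an NF-κB-driven SEAP reporter, seeded 5×10^4/well for 24 h at 37 °C, then stimulated: Pam3CSK4 100 µg/mL (TLR1/2), Pam2CSK4 100 µg/mL, poly I:C 5 µg/mL (TLR3), LPS 20 ng/mL (TLR4), flagellin 100 ng/mL (TLR5), R848 1 µg/mL (TLR7, TLR8), CpG-ODN2006 1 µg/mL (TLR9). After 24 h with compound, supernatant mixed with QUANTI-Blue, 1 h 37 °C, OD 620 nm.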

Compound | IC50 [µM]
O=C(NNC(=O)c1csc(-c2cccc(F)c2)n1)c1ccccn1 | 2.6
O=C(NNC(=O)c1csc(-c2ccccc2)n1)c1ccccn1 | 5.8
O=C(NNC(=O)c1csc(-c2ccc(F)cc2)n1)c1ccccn1 | 4.4
O=C(NNC(=O)c1csc(-c2ccc(C(F)(F)F)cc2)n1)c1ccccn1 | 0.99
O=C(NNC(=O)c1ccccn1)c1ccc(OC(F)(F)F)cc1 | 22
CC(C)c1nc(C(=O)NNC(=O)c2ccccn2)cs1 | 14
O=C(NNC(=O)c1csc(-c2ccc(Cl)cc2Cl)n1)c1ccccn1 | 0.26
O=C(NNC(=O)c1csc(-c2cccc(C(F)(F)F)c2)n1)c1ccccn1 | 1.02
O=C(NNC(=O)c1ncccc1O)c1ccc(OC(F)(F)F)cc1 | 7.9
Cc1nc(C(=O)NNC(=O)c2ccccn2)cs1 | 30
Cc1nc(C(=O)NNC(=O)c2cccc(Cl)c2)cs1 | 60
O=C(NNC(=O)c1ncccc1O)c1ccc(Cl)cc1 | 27.8
O=C(NNC(=O)c1csc(-c2cccc(Cl)c2)n1)c1ccccn1 | 1
O=C(NNC(=O)c1csc(-c2cccnc2)n1)c1ccccn1 | 23.2
O=C(NNC(=O)c1csc(-c2ccc(Cl)cc2)n1)c1ccccn1 | 2.1
O=C(NNC(=O)c1ccccn1)c1ccc(C(F)(F)F)cc1 | 17
O=C(NNC(=O)c1ccccn1)c1ccc(Cl)cc1 | 24.7
O=C(NNC(=O)c1ncccc1O)c1ccc(C(F)(F)F)cc1 | 13.4

Compound | IC50 [µM]
COc1ccc(-c2nc(C(=O)NNC(=O)c3ccccn3)cs2)cc1 | 3.09
Nc1cccnc1C(=O)NNC(=O)c1cccc(C(F)(F)F)c1 | 16
O=C(NNC(=O)c1ccccn1)c1ccc(Br)cc1 | 17
O=C(NNC(=O)c1ccccn1)c1cccc(C(F)(F)F)c1 | 15
COc1ccc(-c2nc(C(=O)NNC(=O)c3ccccn3)cs2)cc1OC | 3.9
O=C(NNC(=O)c1csc(-c2cccc(Cl)c2Cl)n1)c1ccccn1 | 0.5
O=C(NNC(=O)c1ncccc1O)c1ccc(Br)cc1 | 17.3
Nc1nccnc1C(=O)NNC(=O)c1ccc(OC(F)(F)F)cc1 | 27
O=C(NNC(=O)c1ncccc1O)c1cccc(C(F)(F)F)c1 | 14.2
CCc1ccc(-c2nc(C(=O)NNC(=O)c3ccccn3)cs2)cc1 | 2.4
Nc1nccnc1C(=O)NNC(=O)c1ccc(C(F)(F)F)cc1 | 25
O=C(NNC(=O)c1csc(-c2cccc(Br)c2)n1)c1ccccn1 | 0.9
CN(C)c1ccc(-c2nc(C(=O)NNC(=O)c3ccccn3)cs2)cc1 | 1.9
Nc1nccnc1C(=O)NNC(=O)c1cccc(C(F)(F)F)c1 | 38
Cc1ccc(-c2nc(C(=O)NNC(=O)c3ccccn3)cs2)cc1 | 1.83
O=C(NNC(=O)c1csc(-c2cc(Cl)cc(Cl)c2)n1)c1ccccn1 | 0.44
Cc1nc(C(=O)NNC(=O)c2ccc(Cl)cc2)cs1 | 44.8
